ChEMBL document CHEMBL5724801, “EUbOPEN Chemogenomics Library - Multiplex” (2024)
Values joined by “and” are separate entries in the source; they are usually repeats but may differ in a detail not shown here. Equal values may be shown once.

System: Fibroblast
Test: Multiplex assay against human fibroblast
Type: toxicity, cell-based
Outline: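 Phenotypes for tubulin, mitochondrial mass and membrane permeability are expressed as per cents of healthy-nucleus cells. Cells were stained live at seeding with Hoechst33342, BioTracker Green Microtubule Cytoskeleton Dye, MitoTracker Red and Annexin V Alexa Fluor 680, then imaged after compound addition on a CQ1 microscope at 37°C and 5% CO2. Machine-learning gating in CellPathfinder separated Hoechst high-intensity objects from normal cells, divided normal cells by nuclear state (healthy, pyknosed, fragmented) and divided pyknosed cells into mitotic or apoptotic.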

[1] = 12 h, 1 µM, compound concentration 1 uM
[2] = 12 h, 10 µM, compound concentration 10 uM
[3] = 24 h, 1 µM, compound concentration 1 uM
[4] = 24 h, 10 µM, compound concentration 10 uM
[5] = 48 h, 1 µM, compound concentration 1 uM
[6] = 48 h, 10 µM, compound concentration 10 uM

COc1ccc2[nH]c(I)c(CCNC(C)=O)c2c1 [IODOMELATONIN]
Population Apoptotic (%) [1]: 53% and 32% | Population Fragmented Nuclei (%) [1]: 15% and 23% | Population Healthy Nuclei (%) [1]: 64% and 60% | Population Hoechst High Intensity Objects (%) [1]: 2% and 5% | Population Membrane Permeable-Phenotype (%) [1]: 4% and 7% | Population Mitochondria Different-Phenotype (%) [1]: 4% and 3% | Population Mitotic Cells (%) [1]: 46% and 68% | Population Normal (%) [1]: 97% and 94% | Population Pyknosed Nuclei (%) [1]: 19% and 15% | Population Tubulin-Different-Phenotype (%) [1]: 28% and 33% | Total Cell Count [1]: 137 and 173 | Population Apoptotic (%) [2]: 35% and 30% | Population Fragmented Nuclei (%) [2]: 14% and 38% | Population Healthy Nuclei (%) [2]: 64% and 44% | Population Hoechst High Intensity Objects (%) [2]: 2% and 3% | Population Membrane Permeable-Phenotype (%) [2]: 2% and 5% | Population Mitochondria Different-Phenotype (%) [2]: 6% and 0% | Population Mitotic Cells (%) [2]: 64% and 69% | Population Normal (%) [2]: 97% and 96% | Population Pyknosed Nuclei (%) [2]: 21% and 17% | Population Tubulin-Different-Phenotype (%) [2]: 20% and 43% | Total Cell Count [2]: 148 and 157 | Population Apoptotic (%) [3]: 62% and 57% | Population Fragmented Nuclei (%) [3]: 16% and 26% | Population Healthy Nuclei (%) [3]: 63% and 57% | Population Hoechst High Intensity Objects (%) [3]: 0% and 5% | Population Membrane Permeable-Phenotype (%) [3]: 0% and 6% | Population Mitochondria Different-Phenotype (%) [3]: 7% | Population Mitotic Cells (%) [3]: 37% and 42% | Population Normal (%) [3]: 99% and 94% | Population Pyknosed Nuclei (%) [3]: 20% and 15% | Population Tubulin-Different-Phenotype (%) [3]: 27% and 39% | Total Cell Count [3]: 134 and 176 | Population Apoptotic (%) [4]: 35% and 24% | Population Fragmented Nuclei (%) [4]: 16% and 38% | Population Healthy Nuclei (%) [4]: 58% and 41% | Population Hoechst High Intensity Objects (%) [4]: 2% and 4% | Population Membrane Permeable-Phenotype (%) [4]: 1% and 10% | Population Mitochondria Different-Phenotype (%) [4]: 4% and 1% | Population Mitotic Cells (%) [4]: 64% and 75% | Population Normal (%) [4]: 97% and 95% | Population Pyknosed Nuclei (%) [4]: 24% and 20% | Population Tubulin-Different-Phenotype (%) [4]: 30% and 40% | Total Cell Count [4]: 143 and 149 | Population Apoptotic (%) [5]: 76% and 42% | Population Fragmented Nuclei (%) [5]: 16% and 30% | Population Healthy Nuclei (%) [5]: 64% and 55% | Population Hoechst High Intensity Objects (%) [5]: 3% and 4% | Population Membrane Permeable-Phenotype (%) [5]: 0% and 5% | Population Mitochondria Different-Phenotype (%) [5]: 4% and 0% | Population Mitotic Cells (%) [5]: 23% and 57% | Population Normal (%) [5]: 96% and 95% | Population Pyknosed Nuclei (%) [5]: 18% and 13% | Population Tubulin-Different-Phenotype (%) [5]: 22% and 40% | Total Cell Count [5]: 147 and 163 | Population Apoptotic (%) [6]: 60% and 38% | Population Fragmented Nuclei (%) [6]: 29% and 48% | Population Healthy Nuclei (%) [6]: 56% and 38% | Population Hoechst High Intensity Objects (%) [6]: 7% and 2% | Population Membrane Permeable-Phenotype (%) [6]: 1% and 10% | Population Mitochondria Different-Phenotype (%) [6]: 1% and 5% | Population Mitotic Cells (%) [6]: 40% and 61% | Population Normal (%) [6]: 92% and 98% | Population Pyknosed Nuclei (%) [6]: 13% and 12% | Population Tubulin-Different-Phenotype (%) [6]: 22% and 57% | Total Cell Count [6]: 159 and 150

Cc1nn(C)c2nc(NNC(=O)Nc3cc(Cl)nc(Cl)c3)cc(C(C)C)c12
Population Apoptotic (%) [1]: 62% and 37% | Population Fragmented Nuclei (%) [1]: 15% and 31% | Population Healthy Nuclei (%) [1]: 68% and 53% | Population Hoechst High Intensity Objects (%) [1]: 3% and 2% | Population Membrane Permeable-Phenotype (%) [1]: 0% | Population Mitochondria Different-Phenotype (%) [1]: 4% and 7% | Population Mitotic Cells (%) [1]: 37% and 62% | Population Normal (%) [1]: 96% and 97% | Population Pyknosed Nuclei (%) [1]: 15% | Population Tubulin-Different-Phenotype (%) [1]: 27% and 46% | Total Cell Count [1]: 178 and 179 | Population Apoptotic (%) [2]: 53% and 21% | Population Fragmented Nuclei (%) [2]: 12% and 33% | Population Healthy Nuclei (%) [2]: 63% and 56% | Population Hoechst High Intensity Objects (%) [2]: 3% and 7% | Population Membrane Permeable-Phenotype (%) [2]: 2% and 5% | Population Mitochondria Different-Phenotype (%) [2]: 15% and 6% | Population Mitotic Cells (%) [2]: 46% and 78% | Population Normal (%) [2]: 96% and 92% | Population Pyknosed Nuclei (%) [2]: 23% and 10% | Population Tubulin-Different-Phenotype (%) [2]: 89% | Total Cell Count [2]: 139 and 140 | Population Apoptotic (%) [3]: 59% and 62% | Population Fragmented Nuclei (%) [3]: 18% and 21% | Population Healthy Nuclei (%) [3]: 68% | Population Hoechst High Intensity Objects (%) [3]: 1% and 2% | Population Membrane Permeable-Phenotype (%) [3]: 1% and 2% | Population Mitochondria Different-Phenotype (%) [3]: 3% and 6% | Population Mitotic Cells (%) [3]: 40% and 37% | Population Normal (%) [3]: 98% and 97% | Population Pyknosed Nuclei (%) [3]: 12% and 9% | Population Tubulin-Different-Phenotype (%) [3]: 29% and 50% | Total Cell Count [3]: 176 and 174 | Population Apoptotic (%) [4]: 52% and 25% | Population Fragmented Nuclei (%) [4]: 12% and 28% | Population Healthy Nuclei (%) [4]: 69% and 61% | Population Hoechst High Intensity Objects (%) [4]: 4% and 8% | Population Membrane Permeable-Phenotype (%) [4]: 1% and 0% | Population Mitotic Cells (%) [4]: 47% and 75% | Population Normal (%) [4]: 95% and 91% | Population Pyknosed Nuclei (%) [4]: 18% and 9% | Population Tubulin-Different-Phenotype (%) [4]: 95% and 89% | Total Cell Count [4]: 130 and 132 | Population Apoptotic (%) [5]: 71% and 57% | Population Fragmented Nuclei (%) [5]: 18% and 34% | Population Healthy Nuclei (%) [5]: 73% and 62% | Population Hoechst High Intensity Objects (%) [5]: 1% and 2% | Population Membrane Permeable-Phenotype (%) [5]: 1% and 2% | Population Mitochondria Different-Phenotype (%) [5]: 2% | Population Mitotic Cells (%) [5]: 28% and 42% | Population Normal (%) [5]: 98% and 97% | Population Pyknosed Nuclei (%) [5]: 7% and 3% | Population Tubulin-Different-Phenotype (%) [5]: 30% and 36% | Total Cell Count [5]: 188 and 184 | Population Apoptotic (%) [6]: 93% and 62% | Population Fragmented Nuclei (%) [6]: 16% and 38% | Population Healthy Nuclei (%) [6]: 70% and 56% | Population Hoechst High Intensity Objects (%) [6]: 8% and 3% | Population Membrane Permeable-Phenotype (%) [6]: 2% | Population Normal (%) [6]: 91% and 96% | Population Pyknosed Nuclei (%) [6]: 13% and 5% | Population Tubulin-Different-Phenotype (%) [6]: 96% and 85% | Total Cell Count [6]: 129 and 155
